From ChEMBL document CHEMBL4038329, “Side-Chain Modified Ergosterol and Stigmasterol Derivatives as Liver X Receptor Agonists” (J Med Chem, 2017) come the findings set out here.

Active and inactive are the calls of the source. The rule behind the calls is not given here.

The subject of data set [1] is HEK293. As to the kind of experiment: Activation of GAL4 fused human RXR expressed in HEK293 cells at 10 uM after 24 hrs by luciferase reporter gene assay.
The nature of data set [2]: Agonist activity at LXR in human HepG2 cells assessed as upregulation of SREBP1c mRNA levels at 10 uM after 6 hrs by qPCR analysis. It is filed as cell-based. In a few lines:
(§1)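 HepG2 cells treated with ligand (10 μM). Total RNA was extracted with TRIZOL; 2 µg was reverse-transcribed (1 h, 42 °C). SREBP1c, FASN and SCD1 transcripts were measured by qPCR. Mean ± SD of three biological samples; ANOVA with Dunnett's test.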

Data set [3] can be described thus: Agonist activity at LXR in human HepG2 cells assessed as upregulation of FASN mRNA levels at 10 uM after 6 hrs by qPCR analysis. It counts as cell-based. In a few lines:
as §1

In data set [4] the target is T1, Oxysterols receptor LXR-alpha (Homo sapiens) (UniProt Q13133).
T1 sequence (whole entry): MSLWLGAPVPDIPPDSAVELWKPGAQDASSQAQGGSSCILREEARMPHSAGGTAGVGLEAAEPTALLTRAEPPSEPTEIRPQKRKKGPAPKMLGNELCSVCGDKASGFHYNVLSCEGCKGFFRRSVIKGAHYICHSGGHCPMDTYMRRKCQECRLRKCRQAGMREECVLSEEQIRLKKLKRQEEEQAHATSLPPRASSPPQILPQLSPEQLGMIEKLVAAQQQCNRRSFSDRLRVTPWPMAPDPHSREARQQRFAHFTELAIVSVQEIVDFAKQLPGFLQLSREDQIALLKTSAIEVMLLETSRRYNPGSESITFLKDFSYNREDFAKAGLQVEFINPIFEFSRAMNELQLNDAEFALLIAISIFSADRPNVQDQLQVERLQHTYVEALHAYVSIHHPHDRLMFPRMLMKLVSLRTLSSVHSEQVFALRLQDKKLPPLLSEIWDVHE
As to the kind of experiment: Activation of GAL4 fused human LXR alpha expressed in HEK293 cells after 24 hrs by luciferase reporter gene assay relative to 22R-HC. It is filed as cell-based. In a few lines:
(§2)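 HEK293 cells carrying the Gal4-LXR-α or Gal4-LXR-β chimera plus the pMH100X4-TK-luc and Renilla reporters. Treatment started 6 h post-transfection and ran 24 h. Dual luciferase read-out. Efficacy is given as % of the response to 8 μM 22R-HC, ± SD, from three to five independent experiments.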

The nature of data set [5]: Agonist activity at LXR in human U937 cells assessed as upregulation of FASN mRNA levels at 10 uM after 6 hrs by qPCR analysis. It counts as cell-based. Put shortly: (§3)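 U937 cells, 3x10⁶ in 10 ml RPMI with 10% FBS, differentiated with PMA 10 ng/ml for 72 h at 37 °C, then treated with ligand (10 μM) for 6 h. Total RNA was isolated with TRIZOL; 2 µg was reverse-transcribed for 1 h at 42 °C. Transcripts were measured by qPCR. Mean ± SD of three biological samples; ANOVA with Dunnett's test.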

Data set [6] addresses T2, Peroxisome proliferator-activated receptor gamma (Homo sapiens) (UniProt P37231).
T2 sequence (whole entry): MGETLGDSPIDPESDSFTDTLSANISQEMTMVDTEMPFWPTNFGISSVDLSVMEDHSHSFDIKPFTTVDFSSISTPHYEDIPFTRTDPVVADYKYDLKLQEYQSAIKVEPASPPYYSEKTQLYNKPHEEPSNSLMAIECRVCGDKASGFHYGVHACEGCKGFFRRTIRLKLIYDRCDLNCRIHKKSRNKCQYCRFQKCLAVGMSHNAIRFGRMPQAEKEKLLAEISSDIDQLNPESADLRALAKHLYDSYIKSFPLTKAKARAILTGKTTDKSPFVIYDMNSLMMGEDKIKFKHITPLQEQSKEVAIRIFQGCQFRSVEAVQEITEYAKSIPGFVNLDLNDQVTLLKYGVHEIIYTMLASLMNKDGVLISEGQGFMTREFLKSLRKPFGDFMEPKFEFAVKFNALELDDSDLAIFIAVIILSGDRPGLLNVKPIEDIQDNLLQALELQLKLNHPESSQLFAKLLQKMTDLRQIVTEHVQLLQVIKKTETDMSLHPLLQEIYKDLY
As to the kind of experiment: Activation of GAL4 fused human PPARgamma expressed in HEK293 cells at 10 uM after 24 hrs by luciferase reporter gene assay.

Data set [7] is filed under the species Homo sapiens. Kind of data set: Agonist activity at LXR in human U937 cells assessed as upregulation of ABCA1 mRNA levels at 10 uM after 6 hrs by qPCR analysis. It counts as cell-based. In a few lines: as §3
The nature of data set [8]: Agonist activity at LXR in human HepG2 cells assessed as upregulation of SCD1 mRNA levels at 10 uM after 6 hrs by qPCR analysis. It counts as cell-based. Put shortly:
as §1

A short description of data set [9]: Agonist activity at LXR in human U937 cells assessed as upregulation of SCD1 mRNA levels at 10 uM after 6 hrs by qPCR analysis relative to control. It counts as cell-based. As to conditions: for Activity: human, 6 h, 10 µM; for fold induction at 10 µM: Homo sapiens, U-937, 6 h, read-out: FC. In a few lines: as §3
Data set [10] in a line: Agonist activity at LXR in human U937 cells assessed as upregulation of SREBP1c mRNA levels at 10 uM after 6 hrs by qPCR analysis. It is filed as cell-based. In a few lines: as §3
Data set [11] concerns the target T3, Oxysterols receptor LXR-beta (Homo sapiens) (UniProt P55055).
T3 sequence (whole entry): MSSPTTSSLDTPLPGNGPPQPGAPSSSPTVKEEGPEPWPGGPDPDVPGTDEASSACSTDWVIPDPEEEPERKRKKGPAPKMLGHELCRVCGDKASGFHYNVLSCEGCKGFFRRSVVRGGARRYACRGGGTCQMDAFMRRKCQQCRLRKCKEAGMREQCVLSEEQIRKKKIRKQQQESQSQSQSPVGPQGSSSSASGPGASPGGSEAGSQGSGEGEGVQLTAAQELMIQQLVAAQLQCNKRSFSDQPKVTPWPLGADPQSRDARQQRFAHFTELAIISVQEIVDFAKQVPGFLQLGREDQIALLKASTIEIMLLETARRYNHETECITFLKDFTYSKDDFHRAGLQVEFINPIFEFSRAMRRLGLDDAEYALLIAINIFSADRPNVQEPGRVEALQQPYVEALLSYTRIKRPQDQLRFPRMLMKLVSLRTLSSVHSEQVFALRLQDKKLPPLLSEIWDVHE
As to the kind of experiment: Activation of GAL4 fused human LXR beta expressed in HEK293 cells after 24 hrs by luciferase reporter gene assay relative to 22R-HC. It counts as cell-based. In a few lines:
as §2

For data set [12], the species on record is Homo sapiens. Kind of data set: Agonist activity at LXR in human U937 cells assessed as downregulation of LPS-induced CCL2 mRNA expression at 10 uM after 6 hrs by qPCR analysis. It counts as cell-based. Put shortly: (§4)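 PMA-differentiated U937 cells (10 ng/ml PMA, 72 h) were given LPS 100 ng/ml together with compound (10 μM) for 6 h. CCL2 and TNFα mRNA were measured by qPCR after TRIZOL RNA extraction and reverse transcription. Three biological samples per group, mean ± SD.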

Data set [13] deals with T4, Oxysterols receptor LXR-beta (Homo sapiens, UniProt P55055).
T4 sequence (P55055 whole entry): T3 sequence (whole entry)
As to the kind of experiment: Activation of GAL4 fused human LXR beta expressed in HEK293 cells after 24 hrs by luciferase reporter gene assay. It counts as cell-based. In a few lines: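 HEK293 cells (4x10⁴/well), grown in DMEM with 10% FBS at 37 °C under 5% CO₂, transiently co-transfected with pMH100X4-TK-luc, Renilla and the Gal4-LXR-α or Gal4-LXR-β plasmid. Dosing began 6 h after transfection and lasted 24 h, at 32, 16, 8, 4, 2 and 1 μM. Dual luciferase read-out. EC50 came from dose-response curves, averaged over three to five independent experiments, ± SD.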

The species named for data set [14] is Homo sapiens. As to the kind of experiment: Agonist activity at LXR in human U937 cells assessed as downregulation of LPS-induced TNFalpha mRNA expression at 10 uM after 6 hrs by qPCR analysis. It counts as cell-based. In a few lines:
as §4

On to `CC[C@@H](C(C)C)[C@@H]1O[C@H]1[C@@H](C)[C@H]1CC[C@H]2[C@@H]3CC=C4C[C@@H](O)CC[C@]4(C)[C@H]3CC[C@]12C`, for which the result in [1] and in [6] was inactive. The Activity result in data set [2], in data set [3], in [5], in data set [8], in data set [9] and in data set [10] was “Not Active” throughout. Further, the Efficacy in [4] stood at 56.8%; in [11], 36.3%. Besides, the outcome in data set [7] was Active.
Turning to `O=S(=O)(c1ccccc1)N(CC(F)(F)F)c1ccc(C(O)(C(F)(F)F)C(F)(F)F)cc1` [T091317], the Activity entry in [2] was “Not Active”; in [3], “Not Active”; in data set [5] it was “Not Active”; in data set [8], “Not Active”; in [9], “Not Active”; in data set [10], “Active”. The result in data set [7] and in data set [12] was Active.
In the case of `CC(C)[C@@H](C)[C@@H]1O[C@H]1[C@@H](C)[C@H]1CC[C@H]2C3=CC=C4C[C@@H](O)CC[C@]4(C)[C@H]3CC[C@]12C`, the outcome in data set [1] and in [6] was inactive. Also, the Activity entry in data set [2] was “Active”; in [3], “Not Active”; in data set [5], “Not Active”; in data set [8], “Not Active”; in data set [10], “Not Active”. The Efficacy turned out to be 51.7% in data set [4] and 48.5% in data set [11]. Also, the outcome in data set [7] and in data set [12] was Active. In [9], the fold induction at 10 µM is less than 2.
As for `CC(C)[C@@H](C)[C@H](O)C[C@@H](C)[C@H]1CC[C@H]2C3=CC=C4C[C@@H](O)CC[C@]4(C)[C@H]3CC[C@]12C`, the outcome in data set [1] and in [6] was inactive. The Activity entry in [2], in data set [3], in data set [5], in data set [8], in [9] and in data set [10] was “Not Active” each time. Moreover, the Efficacy in data set [4] came out at 63.9%. For the same molecule, the outcome in data set [7] was Active. Moreover, the EC50 result in data set [13] is recorded as “Not Active”.
On to `CC(C)[C@@H](C)CC(=O)[C@@H](C)[C@H]1CC[C@H]2C3=CC=C4C[C@@H](O)CC[C@]4(C)[C@H]3CC[C@]12C`, for which the outcome in [1] and in [6] was inactive. The Activity entry in [2], in [3], in data set [5], in [8], in data set [9] and in data set [10] was “Not Active” each time. Moreover, the Efficacy in data set [4] is 70.2%. In data set [7], the outcome was Active. The EC50 entry in [13] is reported as “Not Active”.
Take `CC[C@@H](C(C)C)[C@H]1O[C@@H]1[C@@H](C)[C@H]1CC[C@H]2[C@@H]3CC=C4C[C@@H](O)CC[C@]4(C)[C@H]3CC[C@]12C`: the outcome in data set [1] and in data set [6] was inactive. The Activity result in data set [2] is “Active”; in data set [3], “Not Active”; in data set [5], “Not Active”; in [8], “Not Active”; in [9], “Not Active”; in data set [10] it was “Not Active”. Further, the Efficacy came to 489% in data set [4] and 142% in data set [11]. In addition, the outcome in [7] and in [14] was Active.
In the case of `CC[C@H](C(=O)C[C@@H](C)[C@H]1CC[C@H]2[C@@H]3CC=C4C[C@@H](O)CC[C@]4(C)[C@H]3CC[C@]12C)C(C)C`, the result in [1] and in data set [6] was inactive. The Activity entry in data set [2], in data set [3], in data set [5], in data set [8] and in [10] was “Not Active” each time. The Efficacy worked out at 12.4% in [4] and 46.4% in [11]. In addition, the result in [7] and in data set [14] was Active. Besides, the fold induction at 10 µM in data set [9] was less than 2.
With `CC(C)[C@@H](C)C(=O)C[C@@H](C)[C@H]1CC[C@H]2C3=CC=C4C[C@@H](O)CC[C@]4(C)[C@H]3CC[C@]12C`, the outcome in data set [1] and in data set [6] was inactive. The Activity result in data set [2], in [3], in data set [5], in [8], in [9] and in data set [10] was “Not Active” each time. This molecule also came in with an Efficacy in data set [4] of 151%. In data set [7], the outcome was Active. Besides, the EC50 result in data set [13] was “Not Active”.
